Drawing on ChEMBL document CHEMBL2417498, “Design and synthesis of 6,7-methylenedioxy-4-substituted phenylquinolin-2(1H)-one derivatives as novel anticancer agents that induce apoptosis with cell cycle arrest at G2/M phase” (Bioorg Med Chem, 2013), this text covers IC50 for 15 compounds.

Bounds are passed on as bounds.

For test [1], the system named is A498. As to the kind of experiment: Cytotoxicity against human A498 cells after 48 hrs by MTT assay. The class given is functional, cell-based. Conditions: A498, 48 h. The procedure, abridged: (§1)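 Log-phase tumour cells grown in RPMI-1640 with 10% FBS, penicillin/streptomycin and 1% L-glutamine at 37 °C, 5% CO2. Cells treated with vehicle or a range of concentrations for 48 h. Growth measured by MTT reduction, absorbance at 570 nm. IC50 is the concentration giving 50% proliferation inhibition, from 3 independent experiments.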
In general terms: Tetrazolium dyes change colour on reduction, which living cells bring about.

A short description of test [2]: Cytotoxicity against human H460 cells after 48 hrs by MTT assay. It counts as functional, cell-based. Conditions: NCI-H460, 48 h. The procedure, abridged:
as §1

Test [3] relates to COLO 205. As to the kind of experiment: Cytotoxicity against human COLO205 cells after 48 hrs by MTT assay. It counts as functional, cell-based. Conditions: COLO 205, 48 h. The procedure, abridged: as §1
The nature of test [4]: Cytotoxicity against human Hep3B cells after 48 hrs by MTT assay. The class given is functional, cell-based, Hep 3B2. In outline:
(§2)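 Detroit 551 normal skin cells and Hep 3B hepatoma cells grown in DMEM with 10% FBS, penicillin/streptomycin and 1% L-glutamine at 37 °C, 5% CO2. Log-phase cells treated with vehicle or a range of concentrations for 48 h. MTT reduction read at 570 nm. IC50 (50% proliferation inhibition) taken from 3 independent experiments.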

The test system of test [5] is SK-OV-3. As to the kind of experiment: Cytotoxicity against human SKOV3 cells after 48 hrs by MTT assay. It counts as functional, cell-based. Conditions: SK-OV-3, 48 h. In outline: as §1
Test [6] deals with HL-60. As to the kind of experiment: Cytotoxicity against human HL60 cells after 48 hrs by MTT assay. It counts as functional, cell-based. Conditions: HL-60, 48 h. In outline: as §1
Test [7] is described as follows: Cytotoxicity against human 2774 cells after 48 hrs by MTT assay. The class given is functional, cell-based.
Test [8] concerns MCF7. As to the kind of experiment: Cytotoxicity against human MCF7 cells after 48 hrs by MTT assay. The class given is functional, cell-based. Conditions: MCF7, 48 h. The procedure, abridged:
as §1

In test [9] the test system is Detroit 551. As to the kind of experiment: Cytotoxicity against human Detroit 551 cells after 48 hrs by MTT assay. The class given is cell-based. Conditions: Detroit 551, 48 h. The procedure, abridged:
as §2

Regarding `COc1cc(OC)cc(-c2cc(=O)[nH]c3cc4c(cc23)OCO4)c1`, the concentration for half-maximal inhibition (IC50) in test [1] is 11.7 µM; in test [2], above 10 µM; in test [3], above 50 µM; in [4], above 10 µM; in test [5], above 30 µM; in [6], 2.9 µM. Further, the IC50 in test [7] is 8.3 µM; in [8], above 30 µM; in [9] it was above 10 µM.

Regarding `COc1cc(OC)c(-c2cc(=O)[nH]c3cc4c(cc23)OCO4)c(OC)c1`, the IC50 in [1] was above 50 µM; in [2] it was 67.6 µM; in test [3] it was 37.4 µM; in test [4] it was above 100 µM; in [5], above 30 µM; in [6], 75 µM. For the same compound, the IC50 was above 30 µM in test [7], 21 µM in [8] and above 100 µM in test [9].

As to `COc1ccccc1-c1cc(=O)[nH]c2cc3c(cc12)OCO3`, the IC50 in test [1] is 9.8 µM; in test [2], above 25 µM; in [3], 18.1 µM; in test [4], 23.3 µM; in test [5], 26.6 µM; in [6] it was 10 µM. In addition, the results for the half-inhibitory concentration (IC50) in test [7], in [8] and in [9] were 18.8 µM, 27.1 µM and above 25 µM, respectively.

With `COc1ccc(OC)c(-c2cc(=O)[nH]c3cc4c(cc23)OCO4)c1`, the concentration for half-maximal inhibition (IC50) is 28.9 µM in test [1]; 10 µM in test [2]; 6.1 µM in [3]; 10 µM in [4]; 20 µM in test [5]; 3.5 µM in [6]. The IC50 in [7] was 6.5 µM; in test [8], 3.7 µM; in [9] it was above 100 µM.

On to `COc1cc(-c2cc(=O)[nH]c3cc4c(cc23)OCO4)cc(OC)c1OC`, for which the half-inhibitory concentration (IC50) in test [1] was above 50 µM; in [2], 7.6 µM; in [3], above 50 µM; in test [4], 5 µM; in test [5] it was 0.93 µM; in test [6] it was 2.3 µM. Further, the results for the IC50 in [7], in test [8] and in test [9] were 2.1 µM, 4.5 µM and above 25 µM, respectively.

With `O=c1cc(-c2ccccc2F)c2cc3c(cc2[nH]1)OCO3`, the IC50 in test [1] was above 50 µM; in [2] it was above 100 µM; in test [3], above 50 µM; in test [4], above 100 µM; in [5] it was above 30 µM; in [6], above 100 µM. Besides, the half-inhibitory concentration (IC50) in test [7] was 26.4 µM; in test [8], above 30 µM; in [9] it was above 100 µM.

As for `O=c1[nH]cc(F)c(=O)[nH]1` [FLUOROURACIL], the values for the IC50 in test [2] and in test [6] were 26.7 µM and 22.3 µM, respectively.

`O=c1cc(-c2ccc(F)cc2)c2cc3c(cc2[nH]1)OCO3`: the 50% inhibitory concentration (IC50) in test [1] is above 50 µM; in test [2], above 20 µM; in test [3], above 50 µM; in [4], above 20 µM; in [5], above 30 µM; in test [6] it was above 60 µM. The concentration for half-maximal inhibition (IC50) is 17.6 µM in test [7], above 30 µM in test [8] and above 20 µM in test [9].

Turning to `COc1cccc(-c2cc(=O)[nH]c3cc4c(cc23)OCO4)c1`, the IC50 in test [1] was above 50 µM; in [2], above 10 µM; in test [3], 39.6 µM; in test [4], above 10 µM; in [5] it was 24.6 µM; in test [6], above 10 µM. In addition, the IC50 in test [7] is 15.6 µM; in [8] it was 14.9 µM; in test [9] it was above 10 µM.

Take `COc1ccc(-c2cc(=O)[nH]c3cc4c(cc23)OCO4)cc1OC`: the IC50 is 25.6 µM in test [1]; 14.4 µM in [2]; 16.8 µM in test [3]; 14.6 µM in [4]; 6.4 µM in test [5]; 4.1 µM in [6]. The concentration for half-maximal inhibition (IC50) in test [7] turned out to be 6.6 µM; in test [8], 14.3 µM; in [9], 23.6 µM.

As to `O=c1cc(-c2ccccc2)c2cc3c(cc2[nH]1)OCO3`, the IC50 in test [1] was 42.7 µM; in test [2], above 50 µM; in test [3], above 50 µM; in test [4] it was above 50 µM; in test [5], above 30 µM; in [6] it was above 50 µM. The figures for the IC50 in [7], in test [8] and in test [9] were above 30 µM, 18.5 µM and above 50 µM, respectively.

With `COc1cccc(OC)c1-c1cc(=O)[nH]c2cc3c(cc12)OCO3`, the half-maximal inhibitory concentration (IC50) was above 50 µM in [1]; above 100 µM in [2]; above 50 µM in test [3]; above 100 µM in [4]; above 30 µM in test [5]; above 100 µM in [6]. Also, the results for the IC50 in test [7], in [8] and in test [9] were above 30 µM, 29.8 µM and above 100 µM, respectively.

For the compound `COc1ccc(-c2cc(=O)[nH]c3cc4c(cc23)OCO4)cc1`, the half-inhibitory concentration (IC50) in test [1] was above 25 µM; in [2], above 20 µM; in test [3], above 50 µM; in [4], above 20 µM; in test [5], 26.8 µM; in test [6], above 20 µM. In addition, the IC50 was above 30 µM in [7], above 30 µM in test [8] and above 20 µM in test [9].

For the compound `O=c1cc(-c2cccc(F)c2)c2cc3c(cc2[nH]1)OCO3`, the half-maximal inhibitory concentration (IC50) was above 50 µM in test [1]; above 20 µM in test [2]; above 50 µM in test [3]; above 20 µM in [4]; above 30 µM in [5]; above 20 µM in [6]. The IC50 in test [7] was 24.5 µM; in test [8], above 30 µM; in test [9], above 20 µM.

For `COc1cc([C@@H]2c3cc4c(cc3[C@@H](O[C@@H]3O[C@@H]5CO[C@@H](C)O[C@H]5[C@H](O)[C@H]3O)[C@H]3COC(=O)[C@H]23)OCO4)cc(OC)c1O` [ETOPOSIDE], the half-maximal inhibitory concentration (IC50) in test [2] is 1 µM; in test [6], 5.48 µM.

As usually defined, the IC50 is the point on the concentration scale where inhibition reaches its midpoint. Read a low IC50 as higher potency.
